From ChEMBL document CHEMBL1140964, “1,8-Naphthyridines VII. New substituted 5-amino[1,2,4]triazolo[4,3-a][1,8]naphthyridine-6-carboxamides and their isosteric analogues, exhibiting notable anti-inflammatory and/or analgesic activities, but no acute gastrolesivity” (Eur J Med Chem, 2008)

What was measured:
[1] = test system: Mus musculus; experiment: Sedative activity in Swiss mouse assessed as inhibition of spontaneous locomotor activity at 100 mg/kg, po dose measured for every 5 mins during 60 to 90 mins; format: organism-based; design: dose 100 mg/kg, route oral
Procedure, shortened: (§1)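 Fasted Swiss mice (25–35 g, either sex) were given compound orally in 0.5% methylcellulose or vehicle. Each mouse was placed alone in a photobeam-type activity cage, with counts recorded every 5 min for 90 min. Pulses from the final 30 min were scored, with testing run 9:00–13:00. Percent inhibition was calculated versus controls (Student's t-test).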

[2] = test system: Rattus norvegicus; experiment: Antiinflammatory activity against carrageenan-induced paw edema in Wistar rat at 100 mg/kg, po dose administered 1 hr before carrageenan challenge assessed after 3 hrs; format: functional
Procedure, shortened: (§2)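 Wistar rats (250–300 g, either sex), fasted overnight, dosed by oral gavage with the compound suspended in 0.5% methylcellulose. Controls received vehicle alone, with 8–10 animals per group. Dosing started at 100 mg/kg and was halved stepwise. Carrageenan (1%, 0.1 mL) was injected subplantar 1 h post-dose. Paw volume was measured by plethysmometer immediately and at 3 h, and % inhibition of swelling was calculated versus controls (Student's t-test).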

[3] = test system: Rattus norvegicus; experiment: Antiinflammatory activity against carrageenan-induced paw edema in Wistar rat at 12.5 mg/kg, po dose administered 1 hr before carrageenan challenge assessed after 3 hrs; format: functional; procedure, shortened: as §2
[4] = test system: Mus musculus; experiment: Antinociceptive activity in Swiss mouse assessed as inhibition of acetic acid-induced writhing response at 50 mg/kg, po dose administered 1 hr before acetic acid challenge measured for 30 mins; format: functional
Procedure, shortened: (§3)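 Swiss mice (25–35 g, either sex), fasted overnight, received compound orally in 0.5% methylcellulose or vehicle, with 8–10 per group. Testing started at 100 mg/kg with successive twofold dose reductions. Writhes were counted for 30 min after acetic acid injection. Percent inhibition of the writhing response was calculated versus vehicle controls (Student's t-test).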

[5] = test system: Rattus norvegicus; experiment: Antiinflammatory activity against carrageenan-induced paw edema in Wistar rat at 6.25 mg/kg, po dose administered 1 hr before carrageenan challenge assessed after 3 hrs; format: functional; procedure, shortened: as §2
[6] = test system: Rattus norvegicus; experiment: Antiinflammatory activity against carrageenan-induced paw edema in Wistar rat at 3.12 mg/kg, po dose administered 1 hr before carrageenan challenge assessed after 3 hrs; format: functional
[7] = test system: Rattus norvegicus; experiment: Antiinflammatory activity against carrageenan-induced paw edema in Wistar rat at 50 mg/kg, po dose administered 1 hr before carrageenan challenge assessed after 3 hrs; format: functional; procedure, shortened: as §2
[8] = test system: Rattus norvegicus; experiment: Antiinflammatory activity against carrageenan-induced paw edema in Wistar rat at 25 mg/kg, po dose administered 1 hr before carrageenan challenge assessed after 3 hrs; format: functional; procedure, shortened: as §2
[9] = test system: Mus musculus; experiment: Antinociceptive activity in Swiss mouse assessed as inhibition of acetic acid-induced writhing response at 25 mg/kg, po dose administered 1 hr before acetic acid challenge measured for 30 mins; format: functional; procedure, shortened: as §3
[10] = test system: Mus musculus; experiment: Antinociceptive activity in Swiss mouse assessed as inhibition of acetic acid-induced writhing response at 100 mg/kg, po dose administered 1 hr before acetic acid challenge measured for 30 mins; format: functional; procedure, shortened: as §3
[11] = test system: Mus musculus; experiment: Antinociceptive activity in Swiss mouse assessed as inhibition of acetic acid-induced writhing response at 12.5 mg/kg, po dose administered 1 hr before acetic acid challenge measured for 30 mins; format: functional; procedure, shortened: as §3
[12] = test system: Mus musculus; experiment: Sedative activity in Swiss mouse assessed as inhibition on spontaneous locomotor activity at 25 mg/kg, po measured for every 5 mins during 60 to 90 mins; format: functional, organism-based; design: dose 25 mg/kg, route oral; procedure, shortened: as §1
[13] = test system: Mus musculus; experiment: Sedative activity in Swiss mouse assessed as inhibition on spontaneous locomotor activity at 12.5 mg/kg, po dose measured for every 5 mins during 60 to 90 mins; format: ADME, organism-based; design: dose 12.5 mg/kg, route oral; procedure, shortened: as §1
[14] = test system: Mus musculus; experiment: Antinociceptive activity in Swiss mouse assessed as inhibition of acetic acid-induced writhing response at 200 mg/kg, po dose administered 1 hr before acetic acid challenge measured for 30 mins; format: functional
[15] = test system: Rattus norvegicus; experiment: Antiinflammatory activity against carrageenan-induced paw edema in Wistar rat at 200 mg/kg, po dose administered 1 hr before carrageenan challenge assessed after 3 hrs; format: functional
[16] = test system: Rattus norvegicus; experiment: Acute gastrolesivity in Wistar rat assessed as appearance of gastric lesions at 200 mg/kg, po after 5 hrs; format: toxicity, organism-based, Stomach; design: dose 200 mg/kg, route oral; details: in vivo
Procedure, shortened: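 Wistar rats (250–300 g, either sex), fasted overnight, given the compound orally at 200 mg kg-1 as a suspension in 0.5% methylcellulose by gavage (1 mL/100 g); 8 rats per compound. Stomachs were fixed in 2% formalin, opened along the greater curvature, and examined under a stereomicroscope by a blinded observer. The result is the number of rats with gastric damage over the number treated.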

[17] = test system: Mus musculus; experiment: Sedative activity in Swiss mouse assessed as inhibition on spontaneous locomotor activity at 6.25 mg/kg, po measured for every 5 mins during 60 to 90 mins; format: ADME, organism-based; design: dose 6.25 mg/kg, route oral; procedure, shortened: as §1
[18] = test system: Mus musculus; experiment: Antinociceptive activity in Swiss mouse assessed as inhibition of acetic acid-induced writhing response at 3.12 mg/kg, po dose administered 1 hr before acetic acid challenge measured for 30 mins; format: functional
[19] = test system: Mus musculus; experiment: Antinociceptive activity in Swiss mouse assessed as inhibition of acetic acid-induced writhing response at 6.25 mg/kg, po dose administered 1 hr before acetic acid challenge measured for 30 mins; format: functional; procedure, shortened: as §3
[20] = test system: Mus musculus; experiment: Antinociceptive activity in Swiss mouse assessed as inhibition of acetic acid-induced writhing response at 0.8 mg/kg, po dose administered 1 hr before acetic acid challenge measured for 30 mins; format: functional
[21] = test system: Mus musculus; experiment: Antinociceptive activity in Swiss mouse assessed as inhibition of acetic acid-induced writhing response at 1.6 mg/kg, po dose administered 1 hr before acetic acid challenge measured for 30 mins; format: functional
[22] = species on record: Mus musculus; experiment: animal or person; details: Swiss, po, read-out: INH
[23] = test system: Rattus norvegicus; experiment: Antiinflammatory activity against carrageenan-induced paw edema in Wistar rat at 10 mg/kg, po dose administered 1 hr before carrageenan challenge assessed after 3 hrs; format: functional

Compound	inhibition at 100 mg/kg [1] [%]	inhibition in vivo at 100 mg/kg [2] [%]	inhibition in vivo at 12.5 mg/kg [3] [%]	inhibition in vivo at 50 mg/kg [4] [%]	inhibition in vivo at 6.25 mg/kg [5] [%]	inhibition in vivo at 3.12 mg/kg [6] [%]	inhibition in vivo at 50 mg/kg [7] [%]	inhibition in vivo at 25 mg/kg [8] [%]	inhibition in vivo at 25 mg/kg [9] [%]	inhibition in vivo at 100 mg/kg [10] [%]	inhibition in vivo at 12.5 mg/kg [11] [%]	inhibition at 25 mg/kg [12] [%]	inhibition at 12.5 mg/kg [13] [%]	inhibition in vivo at 200 mg/kg [14] [%]	inhibition in vivo at 200 mg/kg [15] [%]	Activity [16]	other results
CCN(CC)C(=O)c1c(N(C)CC)c2cccnc2n2c(C(C)C)nnc12	53	71	51	59	42	0	67	65	17	81	–	–	–	–	–	–	–
CCN(CC)C(=O)c1c(NC(C)C)c2cccnc2n2c(C(C)C)nnc12	98	81	68	54	15	–	75	75	33	83	0	26	0	–	–	–	–
CCN(CC)C(=O)c1c(NCC(C)C)c2cccnc2n2c(C(C)C)nnc12	15	70	50	33	27	18	66	61	–	100	–	–	–	100	74	Non-toxic	–
CCC(CC)Nc1c(C(=O)N(CC)CC)c2nnc(C(C)C)n2c2ncccc12	97	50	45	75	11	–	47	47	58	91	49	70	92	–	–	–	inhibition at 6.25 mg/kg [17]: 81%; inhibition in vivo at 3.12 mg/kg [18]: 18%; inhibition in vivo at 6.25 mg/kg [19]: 36%
CCN(CC)C(=O)c1c(N2CCN(C)CC2)c2cccnc2n2c(C(C)C)nnc12	94	23	–	85	–	–	–	–	90	88	92	99	74	86	34	Non-toxic	inhibition in vivo at 0.8 mg/kg [20]: 3%; inhibition at 6.25 mg/kg [17]: 19%; inhibition in vivo at 1.6 mg/kg [21]: 39%; inhibition in vivo at 3.12 mg/kg [18]: 85%; inhibition in vivo at 6.25 mg/kg [19]: 83%
CCOC(=O)N1CCN(c2c(C(=O)N(CC)CC)c3nnc(C(C)C)n3c3ncccc23)CC1	83	0	–	75	–	–	–	–	53	100	29	96	–	–	–	–	–
CCN(CC)C(=O)c1c(N2CCN(C)CC2)c2ccccc2n2c(C(C)C)nnc12	54	34	–	100	–	–	0	–	77	100	14	21	–	–	–	–	–
CCNc1c(C(=O)N(CC)CC)c2nnc(C(C)C)n2c2ncccc12	13	63	35	20	33	9	63	61	–	100	–	–	–	100	65	Non-toxic	–
COc1ccc2c(c1)c(CC(=O)O)c(C)n2C(=O)c1ccc(Cl)cc1 [INDOMETHACIN]	–	–	–	–	–	–	–	–	–	–	–	–	–	–	–	–	inhibition in vivo at 10 mg/kg [22]: 84%; inhibition in vivo at 10 mg/kg [23]: 51%
